Reference: ChEMBL document CHEMBL4196129, “Structural Optimization and Characterization of Potent Analgesic Macrocyclic Analogues of Neurotensin (8-13)” (J Med Chem, 2018)
Activity calls are given as the source filed them. The rule behind the calls is not given here. Starred links: 1 amine or outer side, 2 acyl side, 3 side chain; linkers in the order of their positions; H or OH if unused. Positions of bridges follow the written chain, without caps; N, C: chain ends. Non-standard residues stand in square brackets, D forms with d. Residues, ends and D or L forms follow the SMILES beside them. *: point of attachment. X6 = C=CCc1cc(C[C@H](N[*:1])C(=O)[*:2])ccc1O; NMeR = CN[C@@H](CCCNC(=N)N)C(=O)O; X7 = C=CCCCCCCC(=O)*

Experiments:
Rattus norvegicus [1] = assay: Hypotensive activity in Sprague-Dawley rat assessed as reduction in arterial blood pressure in third phase at 0.01 mg/kg, iv measured every second up to 900 secs; format: functional, organism-based
Summary of the method: (§1)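 Sprague-Dawley rats anesthetized with ketamine/xylazine (87:13 mg/kg, i.m.) on a heated pad. Compound given i.v. via jugular vein catheter at 0.01 mg/kg (1 mL/kg over 5-10 s); saline as control. Arterial pressure recorded each second for 900 s. Change in mean arterial pressure taken from basal level; n=3-5 rats.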

Rattus norvegicus [2] = assay: Hypotensive activity in Sprague-Dawley rat assessed as reduction in arterial blood pressure in first phase at 0.01 mg/kg, iv measured every second up to 900 secs
Rattus norvegicus [3] = assay: Analgesic activity in formalin-induced Sprague-Dawley rat pain model assessed as inhibition of nociceptive response in right hind paw at 30 ug/kg, it measured for 21 to 60 mins; format: functional, organism-based
Summary of the method: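 Male Sprague-Dawley rats dosed intrathecally at 30 µg/kg in 0.9% saline; 5 min later, 50 µl of 2% formaldehyde given into the right hind paw plantar surface. Weighted pain score (0-3) recorded per 3-min block over 60 min. Acute phase 0-9 min, inflammatory phase 21-60 min.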

Rattus norvegicus [4] = assay: Induction of hypothermia in Sprague-Dawley rat assessed as reduction in body temperature at 30 ug/kg, it after 60 mins; format: functional, organism-based
Summary of the method: (§2)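 Rectal thermistor temperature in adult Sprague-Dawley rats acclimatized 5 min/day for 3 days. Baseline taken, then readings every 10 min to 60 min after intrathecal dosing in 0.9% saline, at 0.3, 1, 3, 10 and 30 µg/kg for the dose-response series. Single-dose comparisons at 30 µg/kg read only at 60 min. Change from baseline per animal; AUC per dose used for ED50.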

[5] = Half life in rat plasma by UPLC-MS analysis; format: ADME, cell-free
Summary of the method: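 Quenched with acetonitrile/ethanol (1:1) plus 0.5% nicotinamide, centrifuged and filtered. Parent peptide measured by UPLC-MS; half-life from a one-phase decay fit.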

[6] = target: T1, Neurotensin receptor type 1 (Homo sapiens, UniProt P30989); assay: Displacement of [125I]Tyr3-neurotensin from human NTS1 receptor expressed in CHOK1 cell membranes after 60 mins by gamma counting analysis
Rattus norvegicus [7] = assay: Analgesic activity in Sprague-Dawley rat assessed as increase in tail withdrawal latency at 30 ug/kg, it measured every 10 mins up to 60 mins by tail flick test; format: functional, organism-based
Summary of the method: (§3)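 Adult male Sprague-Dawley rats (225-300 g), acclimatized 5 min/day for 3 days. Baseline tail-flick latency taken before injection. Dosing under light isoflurane anesthesia, intrathecal at L5-L6, compound in 0.9% saline; saline alone as control. Latency to heat (light beam) read every 10 min up to 60 min. %MPE taken at 10 min post-injection.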

Rattus norvegicus [8] = assay: Analgesic activity in Sprague-Dawley rat assessed as increase in tail withdrawal latency at 1 ug/kg, it measured every 10 mins up to 60 mins by tail flick test; format: functional, organism-based; summary of the method: as §3
Rattus norvegicus [9] = assay: Analgesic activity in Sprague-Dawley rat assessed as increase in tail withdrawal latency at 10 ug/kg, it measured every 10 mins up to 60 mins by tail flick test; format: functional, organism-based; summary of the method: as §3
Rattus norvegicus [10] = assay: Analgesic activity in it dosed Sprague-Dawley rat assessed as increase in tail withdrawal latency measured every 10 mins up to 60 mins by tail flick test; format: functional; summary of the method: as §3
Rattus norvegicus [11] = assay: Induction of hypothermia in it dosed Sprague-Dawley rat assessed as reduction in body temperature measured every 10 mins up to 60 mins; format: functional; summary of the method: as §2
Rattus norvegicus [12] = assay: Induction of hypothermia in Sprague-Dawley rat assessed as reduction in body temperature at 0.3 to 30 ug/kg, it after 60 mins; format: functional, organism-based; summary of the method: as §2
[13] = target: T1, Neurotensin receptor type 1; assay: Displacement of [3H]-neurotensin from NTS1 receptor (unknown origin) after 20 mins by liquid scintillation counting analysis
Rattus norvegicus [14] = assay: Hypotensive activity in Sprague-Dawley rat assessed as reduction in arterial blood pressure in first phase at 0.01 mg/kg, iv measured every second up to 900 secs; format: functional; summary of the method: as §1
Rattus norvegicus [15] = assay: Analgesic activity in Sprague-Dawley rat assessed as increase in tail withdrawal latency at 30 ug/kg, it measured at 10 mins post injection by tail flick test relative to control; format: functional; summary of the method: as §3
[16] = target: T1, Neurotensin receptor type 1; assay: Agonist activity at GFP10/beta-arrestin2-Rluc2 fused human NTS1 expressed in CHO-K1 cell membranes assessed as beta-arrestin2 recruitment after 20 mins by BRET assay; format: functional, cell-based
[17] = target: T1, Neurotensin receptor type 1; assay: Agonist activity at GFP10/beta-arrestin1-Rluc2 fused human NTS1 expressed in CHO-K1 cell membranes assessed as beta-arrestin1 recruitment after 20 mins by BRET assay; format: functional, cell-based
[18] = target: T1, Neurotensin receptor type 1; assay: Agonist activity at Galpha13-Rluc2/Gbeta1/GFP10-Ggamma1 fused human NTS1 expressed in CHO-K1 cell membranes assessed as Galpha13 activation after 5 mins by BRET assay; format: functional, cell-based
[19] = target: T1, Neurotensin receptor type 1; assay: Agonist activity at Galphaq-Rluc2/Gbeta1/GFP10-Ggamma1 fused human NTS1 expressed in CHO-K1 cell membranes assessed as Galphaq activation after 5 mins by BRET assay; format: functional, cell-based
[20] = target: T1, Neurotensin receptor type 1; assay: Displacement of [125I]Tyr3-neurotensin from human NTS1 receptor (end Leu 194 residues) expressed in CHO cells; format: cell-based
Summary of the method: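 Membranes from CHO-K1 cells stably expressing hNTS1 (15 µg) incubated with 45 pM 125I-[Tyr3]-NT in 50 mM Tris-HCl pH 7.5, 0.2% BSA. Analogue at 10^-11 to 10^-4 M for 60 min at 25°C, then filtration and gamma counting. Nonspecific binding defined with 10^-5 M NT(8-13).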

T1 sequence (P30989 whole entry): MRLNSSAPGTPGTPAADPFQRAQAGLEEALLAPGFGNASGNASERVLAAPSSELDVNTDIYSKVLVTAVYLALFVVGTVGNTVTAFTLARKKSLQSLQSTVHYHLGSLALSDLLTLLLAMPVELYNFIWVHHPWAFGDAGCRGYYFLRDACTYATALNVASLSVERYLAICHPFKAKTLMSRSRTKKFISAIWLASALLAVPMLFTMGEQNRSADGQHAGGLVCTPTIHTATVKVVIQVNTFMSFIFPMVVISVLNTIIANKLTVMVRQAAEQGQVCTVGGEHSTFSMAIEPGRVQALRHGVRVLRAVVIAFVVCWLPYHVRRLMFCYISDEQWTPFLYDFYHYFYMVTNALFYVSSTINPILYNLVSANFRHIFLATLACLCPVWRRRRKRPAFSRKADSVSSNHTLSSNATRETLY

## CCOC(=O)[C@H](CC(C)C)NC(=O)[C@@H](NC(=O)[C@H](Cc1c[nH]c2ccccc12)NC(=O)[C@H]1CCCN1C(=O)[C@H](CCCCN)NC(=O)[C@@H](N)CCCCN)C(C)(C)C
Rattus norvegicus [1]
  Activity: Active
Rattus norvegicus [2]
  Activity: Active
Rattus norvegicus [3]
  Activity: Active
Rattus norvegicus [4]
  deltaT: 2 °C

## CC[C@H](C)[C@H](NC(=O)[C@@H]1Cc2ccc(O)c(c2)CC=CCCNCCCC[C@H](N)C(=O)N[C@@H](CCCCN)C(=O)N2CCC[C@H]2C(=O)N1)C(=O)N[C@@H](CC(C)C)C(=O)O
[5]
  half-life: 15 min

## CCOC(=O)[C@H](CC(C)C)NC(=O)[C@@H](NC(=O)[C@H](Cc1c[nH]c2ccccc12)NC(=O)[C@@H]1CCCN1C(=O)[C@H](CCCCN)NC(=O)[C@@H](N)CCCCN)C(C)(C)C [listing 1 of 2 here]
[6]
  Ki: 159 nM

## CC[C@H](C)[C@H](NC(=O)[C@H]1Cc2ccc(O)c(c2)CC=CCCCCCC[C@](C)(N)C(=O)N[C@@H](CCCCN)C(=O)N2CCC[C@H]2C(=O)N1)C(=O)N[C@@H](CC(C)C)C(=O)O
Rattus norvegicus [1]
  Activity: inactive
Rattus norvegicus [2]
  Activity: Active
Rattus norvegicus [3]
  Activity: Active
Rattus norvegicus [7]
  Activity: Active
Rattus norvegicus [4]
  deltaT: 2 °C

## CC[C@H](C)[C@H](NC(=O)[C@H]1Cc2ccc(O)c(c2)CC=CCNCCC[C@@H](N)C(=O)N[C@@H](CCCCN)C(=O)N2CCC[C@H]2C(=O)N1)C(=O)N[C@@H](CC(C)C)C(=O)O
Rattus norvegicus [1]
  Activity: inactive
Rattus norvegicus [2]
  Activity: Active
Rattus norvegicus [8]
  Activity: inactive
Rattus norvegicus [9]
  Activity: Active
Rattus norvegicus [3]
  Activity: Active
Rattus norvegicus [10]
  Activity: Dose-dependent effect
Rattus norvegicus [7]
  Activity: Active
Rattus norvegicus [11]
  Activity: Dose-dependent effect
Rattus norvegicus [12]
  deltaT: 2 °C

## CC(C)C[C@H](NC(=O)[C@@H]1CCC(=O)NCC(=O)N(C)[C@@H](CCCNC(=N)N)C(=O)N[C@@H](CCCCN)C(=O)N2CCC[C@H]2C(=O)N[C@@H](Cc2c[nH]c3ccccc23)C(=O)N1)C(=O)O (G[NMeR]KPWEL-OH; lactam N-6)
[13]
  Ki: 3500 nM

## CC[C@H](C)[C@H](NC(=O)[C@@H]1Cc2ccc(O)c(c2)CC=CCNCCC[C@H](N)C(=O)N[C@@H](CCCCN)C(=O)N2CCC[C@H]2C(=O)N1)C(=O)N[C@@H](CC(C)C)C(=O)O [listing 1 of 2 here]
Rattus norvegicus [14]
  Activity: 25 mmHg
Rattus norvegicus [15]
  MPE: 50%
Rattus norvegicus [10]
  ED50: 4.63 µg/kg
Rattus norvegicus [11]
  ED50: 1.96 µg/kg

## C=CCCCCCCC(=O)N[C@@H](CCCCN)C(=O)N1CCC[C@H]1C(=O)N[C@@H](Cc1ccc(O)c(CC=C)c1)C(=O)N[C@H](C(=O)N[C@@H](CC(C)C)C(=O)O)[C@@H](C)CC (X7-KP[X6]IL-OH)
[6]
  Ki: > 10000 nM

## CC[C@H](C)[C@H](NC(=O)[C@@H]1Cc2ccc(O)c(c2)CC=CCCCCCC[C@](C)(N)C(=O)N[C@@H](CCCCN)C(=O)N2CCC[C@H]2C(=O)N1)C(=O)N[C@@H](CC(C)C)C(=O)O [listing 1 of 2 here]
[16]
  EC50: 28 nM
[5]
  half-life: 1440 min

## CC[C@H](C)[C@H](NC(=O)[C@@H]1Cc2ccc(O)c(c2)CC=CCCCCCC[C@](C)(N)C(=O)N[C@@H](CCCCN)C(=O)N2CCC[C@H]2C(=O)N1)C(=O)N[C@@H](CC(C)C)C(=O)O [listing 2 of 2 here]
Rattus norvegicus [14]
  Activity: 25 mmHg
Rattus norvegicus [15]
  MPE: 70%

## CC[C@H](C)[C@H](NC(=O)[C@@H]1Cc2ccc(O)c(c2)CC=CCNCCCCCC(=O)N[C@@H](CCCCN)C(=O)N2CCC[C@H]2C(=O)N1)C(=O)N[C@@H](CC(C)C)C(=O)O
[5]
  half-life: 1440 min
[17]
  EC50: 96 nM
[6]
  Ki: 656 nM

## CC[C@H](C)[C@H](NC(=O)[C@@H]1Cc2ccc(O)c(c2)CC=CCCCCCCC(=O)N[C@@H](CCCCN)C(=O)N2CCC[C@H]2C(=O)N1)C(=O)N[C@@H](CC(C)C)C(=O)O
[18]; cho-k1
  EC50: 433 nM
[17]; cho-k1
  EC50: 1500 nM
[6]
  Ki: 5600 nM

## C=CCNCCCC[C@H](N)C(=O)N[C@@H](CCCCN)C(=O)N1CCC[C@H]1C(=O)N[C@@H](Cc1ccc(O)c(CC=C)c1)C(=O)N[C@H](C(=O)N[C@@H](CC(C)C)C(=O)O)[C@@H](C)CC
[16]
  EC50: 9 nM
[5]
  half-life: 5 min
[19]
  EC50: 7 nM
[17]
  EC50: 15 nM

## CC[C@H](C)[C@H](NC(=O)[C@@H]1Cc2ccc(cc2)OCCCCCC(=O)N[C@@H](CCCNC(=N)N)C(=O)N2CCC[C@H]2C(=O)N1)C(=O)N[C@@H](CC(C)C)C(=O)O
[20]
  Ki: 450 nM

## CC[C@H](C)[C@H](NC(=O)[C@@H]1Cc2ccc(O)c(c2)CC=CCN(S(=O)(=O)c2ccccc2[N+](=O)[O-])CCCC[C@H](N)C(=O)N[C@@H](CCCCN)C(=O)N2CCC[C@H]2C(=O)N1)C(=O)N[C@@H](CC(C)C)C(=O)O
[5]
  half-life: 84 min

## CC[C@H](C)[C@H](NC(=O)[C@@H]1Cc2ccc(O)c(c2)CC=CCNCCC[C@H](N)C(=O)N[C@@H](CCCCN)C(=O)N2CCC[C@H]2C(=O)N1)C(=O)N[C@@H](CC(C)C)C(=O)O [listing 2 of 2 here]
[5]
  half-life: 30 to 39 min
[19]
  EC50: 3 nM
[18]
  EC50: 11 nM
[17]
  EC50: 4 nM

## CCOC(=O)[C@H](CC(C)C)NC(=O)[C@@H](NC(=O)[C@H](Cc1c[nH]c2ccccc12)NC(=O)[C@@H]1CCCN1C(=O)[C@H](CCCCN)NC(=O)[C@@H](N)CCCCN)C(C)(C)C [listing 2 of 2 here]
Rattus norvegicus [14]
  Activity: 25 mmHg
Rattus norvegicus [15]
  MPE: 75%

## CC[C@H](C)[C@H](NC(=O)[C@@H]1Cc2ccc(O)c(c2)CC=CCNCCCC[C@@H](N)C(=O)N[C@@H](CCCCN)C(=O)N2CCC[C@H]2C(=O)N1)C(=O)N[C@@H](CC(C)C)C(=O)O
[5]
  half-life: 1440 min

## CC[C@H](C)[C@H](NC(=O)[C@@H]1Cc2ccc(O)c(c2)CC=CCNCC[C@H](N)C(=O)N[C@@H](CCCCN)C(=O)N2CCC[C@H]2C(=O)N1)C(=O)N[C@@H](CC(C)C)C(=O)O
[5]
  half-life: 150 min

## CC(C)C[C@H](NC(=O)[C@@H]1CCC(=O)N[C@@H](CCCNC(=N)N)C(=O)N[C@@H](CCCCN)C(=O)N2CCC[C@H]2C(=O)N[C@@H](Cc2c[nH]c3ccccc23)C(=O)N1)C(=O)O (RKPWEL-OH; lactam N-5)
[13]
  Ki: 190 nM

## CC[C@H](C)[C@H](NC(=O)[C@@H]1Cc2ccc(O)c(c2)CC=CCCCNCCCC[C@H](N)C(=O)N[C@@H](CCCCN)C(=O)N2CCC[C@H]2C(=O)N1)C(=O)N[C@@H](CC(C)C)C(=O)O
[5]
  half-life: 18 min
